One experiment concerns HCT-116. As to the kind of experiment: Antiproliferative activity against wild type BRAF expressing human HCT116 cells after 48 hrs by MTT assay. Type of experiment: functional, cell-based. Particulars: HCT-116, 48 h. Put shortly: (§1)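 MTT assay. Cells seeded at 10^4 per well in 96-well plates and left 24 h. Compounds then added at 0.01, 0.1, 1, 10 and 100 µM for 48 h. IC50 values calculated from the viability data.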
(In general: Formazan colour is commonly taken as a measure of viable cells.)
Take `O=C(Nc1ccc2[nH]ncc2c1)c1cccc(NC(=O)c2ccccn2)c1`: the IC50 – broadly, the concentration at which inhibition is half-maximal – stood at 35.9 µM.

The molecule `O=C(Nc1cccc(C(=O)Nc2ccc3[nH]ccc3c2)c1)c1ccccc1` returned an IC50 of 21.2 µM.

The molecule `O=C(Nc1cccc(C(=O)Nc2ccc3[nH]ncc3c2)c1)c1ccc(Oc2ccccc2)cc1` returned an IC50 of 37.4 µM.

Regarding `O=C(Nc1cccc(C(=O)Nc2ccc3[nH]ncc3c2)c1)c1ccc(F)cc1`, the 50% inhibitory concentration (IC50) was 36.2 µM.

As for `O=C(Nc1cccc(C(=O)Nc2ccc3[nH]ncc3c2)c1)c1ccc(Br)cc1`, the IC50 came to 29.2 µM.

For a further experiment, the target named is Serine/threonine-protein kinase B-raf (Mus musculus, UniProt P28028, V600E). The experiment in a line: Inhibition of mouse full length GST-tagged BRAF V600E mutant using recombinant human full length N-terminal His-tagged MEK1 as substrate preincubated for 1 hr followed by substrate addition measured after 25 mins by Nu-page gel-based phosphor screen analysis.
Chain of Serine/threonine-protein kinase B-raf (P28028 whole entry, looked up, stated change not applied): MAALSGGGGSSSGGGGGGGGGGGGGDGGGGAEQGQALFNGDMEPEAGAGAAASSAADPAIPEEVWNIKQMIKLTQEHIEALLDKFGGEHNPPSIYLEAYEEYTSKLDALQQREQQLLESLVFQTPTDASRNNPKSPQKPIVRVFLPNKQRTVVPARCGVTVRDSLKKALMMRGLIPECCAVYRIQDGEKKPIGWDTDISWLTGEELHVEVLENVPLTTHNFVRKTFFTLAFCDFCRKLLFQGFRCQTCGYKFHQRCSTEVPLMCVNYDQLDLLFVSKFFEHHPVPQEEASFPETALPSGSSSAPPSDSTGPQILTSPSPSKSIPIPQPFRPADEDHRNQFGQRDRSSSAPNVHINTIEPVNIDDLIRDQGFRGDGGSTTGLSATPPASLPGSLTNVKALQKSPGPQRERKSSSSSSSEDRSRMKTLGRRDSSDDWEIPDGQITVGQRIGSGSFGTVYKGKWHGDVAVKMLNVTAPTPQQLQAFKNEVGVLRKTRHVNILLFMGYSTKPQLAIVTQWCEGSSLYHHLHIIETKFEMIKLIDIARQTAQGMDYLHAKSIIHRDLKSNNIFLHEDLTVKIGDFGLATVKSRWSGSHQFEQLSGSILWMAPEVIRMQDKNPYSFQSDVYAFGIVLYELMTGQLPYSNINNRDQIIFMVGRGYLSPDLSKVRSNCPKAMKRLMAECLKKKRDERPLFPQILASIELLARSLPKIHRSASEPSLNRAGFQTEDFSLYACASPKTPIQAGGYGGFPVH
Conditions: not given
With `O=C(Nc1ccc2[nH]ncc2c1)c1cccc(NC(=O)c2ccccn2)c1`, the IC50 was determined as 4.11 µM.

Regarding `O=C(Nc1cccc(C(=O)Nc2ccc3[nH]ccc3c2)c1)c1ccccc1`, the IC50 amounted to 2.11 µM.

On to `O=C(Nc1cccc(C(=O)Nc2ccc3[nH]ncc3c2)c1)c1ccc(Oc2ccccc2)cc1`, for which the IC50 was found to be 5.27 µM.

As to `O=C(Nc1cccc(C(=O)Nc2ccc3[nH]ncc3c2)c1)c1ccc(F)cc1`, the IC50 amounted to 1.57 µM.

Turning to `O=C(Nc1cccc(C(=O)Nc2ccc3[nH]ncc3c2)c1)c1ccc(Br)cc1`, the IC50 came to 2.78 µM.

Another experiment relates to HT-29. The experiment in a line: Antiproliferative activity against human HT-29 cells harboring BRAF V600E mutant after 48 hrs by MTT assay. Particulars: HT-29, 48 h. Type of experiment: functional, cell-based. Put shortly: as §1
The molecule `O=C(Nc1ccc2[nH]ncc2c1)c1cccc(NC(=O)c2ccccn2)c1` returned an IC50 of 17.2 µM.

As for `O=C(Nc1cccc(C(=O)Nc2ccc3[nH]ccc3c2)c1)c1ccccc1`, half-maximal inhibition (IC50) was put at 10.6 µM.

`O=C(Nc1cccc(C(=O)Nc2ccc3[nH]ncc3c2)c1)c1ccc(Oc2ccccc2)cc1` had an IC50 of 18.5 µM.

`O=C(Nc1cccc(C(=O)Nc2ccc3[nH]ncc3c2)c1)c1ccc(F)cc1`: the IC50 is 12.2 µM.

In turn, `O=C(Nc1cccc(C(=O)Nc2ccc3[nH]ncc3c2)c1)c1ccc(Br)cc1` came in with an IC50 of 14.4 µM.

Test system in another experiment: not listed separately
As to the kind of experiment: Antiproliferative activity against wild type BRAF expressing human WM1361 cells after 48 hrs by MTT assay. Type of experiment: functional. The conditions noted are these: WM1361, 48 h. An outline of the steps: as §1
As to `O=C(Nc1ccc2[nH]ncc2c1)c1cccc(NC(=O)c2ccccn2)c1`, inhibition was half-maximal at 28.2 µM (IC50).

Molecule `O=C(Nc1cccc(C(=O)Nc2ccc3[nH]ccc3c2)c1)c1ccccc1` had an IC50 of 24.6 µM.

Molecule `O=C(Nc1cccc(C(=O)Nc2ccc3[nH]ncc3c2)c1)c1ccc(Oc2ccccc2)cc1` yielded an IC50 of 29.6 µM.

Consider `O=C(Nc1cccc(C(=O)Nc2ccc3[nH]ncc3c2)c1)c1ccc(F)cc1`, for which the half-inhibitory concentration (IC50) came to 29.2 µM.

As to `O=C(Nc1cccc(C(=O)Nc2ccc3[nH]ncc3c2)c1)c1ccc(Br)cc1`, half-maximal inhibition (IC50) was put at 24.6 µM.

A further experiment concerns A-375. As to the kind of experiment: Antiproliferative activity against human A375 cells harboring BRAF V600E mutant after 48 hrs by MTT assay. Type of experiment: functional, cell-based. The conditions noted are these: A-375, 48 h. Put shortly: as §1
Regarding `O=C(Nc1ccc2[nH]ncc2c1)c1cccc(NC(=O)c2ccccn2)c1`, inhibition was half-maximal at 8.29 µM (IC50).

The molecule `O=C(Nc1cccc(C(=O)Nc2ccc3[nH]ccc3c2)c1)c1ccccc1` had a half-maximal inhibitory concentration (IC50) of 6.49 µM.

The molecule `O=C(Nc1cccc(C(=O)Nc2ccc3[nH]ncc3c2)c1)c1ccc(Oc2ccccc2)cc1` had an IC50 of 9.45 µM.

With `O=C(Nc1cccc(C(=O)Nc2ccc3[nH]ncc3c2)c1)c1ccc(F)cc1`, the IC50 came out at 7.15 µM.

`O=C(Nc1cccc(C(=O)Nc2ccc3[nH]ncc3c2)c1)c1ccc(Br)cc1` had an IC50 of 5.74 µM.

The values above are taken from ChEMBL document CHEMBL4219184, “Design, synthesis, and biological evaluation of new B-RafV600E kinase inhibitors” (Bioorg Med Chem, 2018).
